From ChEMBL document CHEMBL1240445, “Synthesis, antioxidant and DNA cleavage activities of novel indole derivatives” (Eur J Med Chem, 2010)
Calls of active or inactive are those of the source. No cut-off for these calls is given here.

test system: not listed separately; assay: Antioxidant activity assessed as equivalence of ascorbic acid; type: functional
Outline: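 Phosphomolybdenum total antioxidant capacity: 10, 50 and 500 µg sample mixed with 1.9 mL reagent (0.6 M sulfuric acid, 28 mM sodium phosphate, 4 mM ammonium molybdate), heated 95 °C for 90 min, cooled; absorbance at 695 nm against blank. Expressed as ascorbic acid equivalents from an ascorbic acid standard graph.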

SMILES | Activity
O=C1NC(=O)C(=C(/C=C/c2c[nH]c3ccccc23)c2ccc(Cl)cc2)C(=O)N1 | Active
Cc1ccc(C(/C=C/c2c[nH]c3ccccc23)=C2C(=O)NC(=O)NC2=O)cc1 | Active
O=C1NC(=O)C(=C(/C=C/c2c[nH]c3ccccc23)c2ccccc2)C(=O)N1 | Active

test system: not listed separately; assay: Antioxidant activity assessed as ferric reduction; type: functional
Outline: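 Reducing power: sample with 200 mmol/L sodium phosphate buffer (pH 6.6) and 2.5 mL 1% potassium ferricyanide, held 50 °C for 20 min, then 2.5 mL 10% (w/v) trichloroacetic acid added.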

SMILES | Activity
O=C1NC(=O)C(=C(/C=C/c2c[nH]c3ccccc23)c2ccc(Cl)cc2)C(=O)N1 | Active
Cc1ccc(C(/C=C/c2c[nH]c3ccccc23)=C2C(=O)NC(=O)NC2=O)cc1 | Active
O=C1NC(=O)C(=C(/C=C/c2c[nH]c3ccccc23)c2ccccc2)C(=O)N1 | Active

test system: Radical scavenging activity; assay: Antioxidant activity assessed as DPPH radical scavenging activity; type: functional
Outline: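 DPPH method: 10, 50 and 100 µg sample or BHA brought to 100 µl with MeOH, plus 5 mL 0.1 mM methanolic DPPH, shaken, left 20 min at 27 °C; absorbance at 517 nm versus control lacking sample. % scavenging = [(control OD − sample OD)/control OD] × 100.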

SMILES | Activity
O=C1NC(=O)C(=C(/C=C/c2c(-c3ccccc3)[nH]c3ccc(Cl)cc23)c2ccccc2)C(=O)N1 | Active
O=C1NC(=O)C(=C(/C=C/c2c(-c3ccccc3)[nH]c3ccc(Cl)cc23)c2ccc(Cl)cc2)C(=O)N1 | Active
Cc1ccc(C(/C=C/c2c(-c3ccccc3)[nH]c3ccc(Cl)cc23)=C2C(=O)NC(=O)NC2=O)cc1 | Active

test system: Nucleic Acid; assay: cleavage of Escherichia coli DNA by agarose gel electrophoresis; type: nucleic-acid assay
Outline: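 Genomic DNA from E. coli grown 24 h at 37 °C in nutrient broth, isolated by SDS lysis, phenol and chloroform:isoamyl alcohol extraction, ethanol precipitation. Samples (1 mg/ml stock in DMF) added to DNA, incubated 2 h at 37 °C, mixed 1:1 with bromophenol blue, run on agarose gel in TAE beside DNA marker, 50 V for 30 min.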

SMILES | Activity
O=C1NC(=O)C(=C(/C=C/c2c(-c3ccccc3)[nH]c3ccc(Cl)cc23)c2ccccc2)C(=O)N1 | Active
O=C1NC(=O)C(=C(/C=C/c2c[nH]c3ccccc23)c2ccc(Cl)cc2)C(=O)N1 | Active
Cc1ccc(C(/C=C/c2c[nH]c3ccccc23)=C2C(=O)NC(=O)NC2=O)cc1 | Active
O=C1NC(=O)C(=C(/C=C/c2c[nH]c3ccccc23)c2ccccc2)C(=O)N1 | Active

Further lines, results first:

Activity | SMILES
Active | Cc1ccc2[nH]c(-c3ccccc3)c(/C=C/C(=C3C(=O)NC(=O)NC3=O)c3ccccc3)c2c1
Active | Cc1ccc(C(/C=C/c2c(-c3ccccc3)[nH]c3ccc(C)cc23)=C2C(=O)NC(=O)NC2=O)cc1
Active | O=C1NC(=O)C(=C(/C=C/c2c(-c3ccccc3)[nH]c3ccc(Cl)cc23)c2ccc(Cl)cc2)C(=O)N1
Active | Cc1ccc(C(/C=C/c2c(-c3ccccc3)[nH]c3ccc(Cl)cc23)=C2C(=O)NC(=O)NC2=O)cc1
Active | Cc1ccc2[nH]c(-c3ccccc3)c(/C=C/C(=C3C(=O)NC(=O)NC3=O)c3ccc(Cl)cc3)c2c1
